The results in this text go back to ChEMBL document CHEMBL1123648, “Synthesis, chemical reactivity, and antileukemic activity of 5-substituted 6,7-bis(hydroxymethyl)pyrrolo[1,2-c]thiazole biscarbamates and the corresponding sulfoxides and sulfones” (1987).

Test [1] can be described thus: Toxicity day survivors expressed as number of animals that survived to day five/ number of test animals under control group A at a dose of 6.25 mg/kg; 6 survived out of 6. It counts as functional, Mus musculus.
Test [2] has as its system P388. Description: Log cell population relative to cell population at the beginning of treatment compared to control group C at a dose of 50 mg/kg. Format: functional, Mus musculus.
Test [3] is described as follows: Antileukemic activity against Murine P388 lymphocytic leukemia, body weight difference of the test animals compared to control group A animals at a dose of 50 mg/kg. It counts as functional, Mus musculus. Also noted: unit not given here. A digest of the protocol:
(§1)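 CD2F1 mice implanted intraperitoneally with ascitic fluid carrying ca. 1×10^6 P388 cells, under the NCI protocol. Dosing was intraperitoneal, starting 24 h after inoculation, then every 24 h for five doses in total. The body weight difference of treated mice is taken against untreated controls. Toxicity day survivors are the mice alive at day five out of those tested.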

Test [4] can be described thus: Toxicity day survivors expressed as number of animals that survived to day five/ number of test animals under control group A at a dose of 12.5 mg/kg; 6 survived out of 6. Format: functional, Mus musculus.
The test system of test [5] is P388. In words: Percent increase in life span of test animals compared to untreated tumor-bearing control group B animals at a dose of 50 mg/kg. Format: functional. To be noted: Mus musculus.
Test [6] is described as follows: Antileukemic activity against Murine P388 lymphocytic leukemia, body weight difference of the test animals compared to control group A animals at a dose of 100 mg/kg. Set-up: unit not given here. It counts as functional, Mus musculus. A digest of the protocol: as §1
Test [7] can be described thus: Antileukemic activity against Murine P388 lymphocytic leukemia, body weight difference of the test animals compared to control group B animals at a dose of 100 mg/kg. It counts as functional, Mus musculus. Also noted: unit not given here. An outline of the steps:
as §1

The nature of test [8]: Antileukemic activity against Murine P388 lymphocytic leukemia, body weight difference of the test animals compared to control group C animals at a dose of 6.25 mg/kg. Format: functional, Mus musculus. A digest of the protocol:
as §1

Test [9] in a line: Antileukemic activity against Murine P388 lymphocytic leukemia, body weight difference of the test animals compared to control group B animals at a dose of 12.5 mg/kg. It counts as functional, Mus musculus. Also noted: unit not given here. An outline of the steps:
as §1

Test [10] is described as follows: Percent increase in life span of test animals compared to untreated tumor-bearing control group C animals at a dose of 100 mg/kg. It counts as functional. To be noted: Mus musculus.
A short description of test [11]: Percent increase in life span of test animals compared to untreated tumor-bearing control group C animals at a dose of 12.5 mg/kg. Format: functional. To be noted: Mus musculus.
Test [12] is described as follows: Antileukemic activity against Murine P388 lymphocytic leukemia, body weight difference of the test animals compared to control group C animals at a dose of 100 mg/kg. It counts as functional, Mus musculus. Set-up: unit not given here. A digest of the protocol: as §1
Test [13] can be described thus: Percent increase in life span of test animals compared to untreated tumor-bearing control group A animals at a dose of 12.5 mg/kg. The conditions noted are these: Mus musculus. Format: functional.
Test [14] can be described thus: Antileukemic activity against Murine P388 lymphocytic leukemia, body weight difference of the test animals compared to control group B animals at a dose of 6.25 mg/kg. Format: functional, Mus musculus. A digest of the protocol:
as §1

Test [15] deals with P388. In words: Log cell population relative to cell population at the beginning of treatment compared to control group B at a dose of 25 mg/kg. Format: functional, Mus musculus.
Test [16] is described as follows: Antileukemic activity against Murine P388 lymphocytic leukemia and toxicity day survivors expressed as number of animals that survived to day five/ number of test animals under control group B at a dose of 6.25 mg/kg; 6 survived out of 6. Format: functional, Mus musculus.

By ILS is commonly meant how much longer treated animals lived than controls. For `CC(C)NC(=O)OCc1c(COC(=O)NC(C)C)c(-c2ccc(Cl)c(Cl)c2)n2c1CCC2`, the TDS in test [1], in test [4] and in [16] was 6 in each case. The results for the KE in [2] and in test [15] were 5.27 and 3.01, respectively. Also, the BWD in [3] is on record as -2.6; in [6], -4.2; in test [7], -4.6; in test [8] it was -1.1; in test [9] it was -1.9; in test [12] it was -2.6. This molecule came in with a BWD in test [14] of -0.5. In [5], this molecule displayed an ILS at 50 mg/kg of 95%. The molecule also displayed an ILS at 100 mg/kg in test [10] of 123%. Also, the ILS at 12.5 mg/kg in test [11] is 32%; in test [13], 56%.
